Assay results collected from several papers.

SMILES | host | sample | route | dose | setting | Cmax
COc1cc2c3c(n(CCCN4CCOCC4)c(=O)c2cc1OC)-c1cc2c(cc1C3=O)OCO2 | male Fischer 344 rat | plasma | intravenous | 12 mg/m² | single dose | 406 ng/mL
C=CC(=O)N1CC2CC(n3nc(-c4ccc(C(=O)Nc5ccccn5)cc4)c4c(N)ncnc43)CC2C1 (stereo not shown) | male Wistar rat | plasma | oral | 300 mg/kg |  | 6140 ng/mL
N#Cc1[nH]nnc1-c1cccc(OCc2cc(C(F)(F)F)ccc2C(F)(F)F)c1 | male Sprague-Dawley rat | plasma | oral | 10 mg/kg |  | 4820 ng/mL
Cc1ccc(S(=O)(=O)n2cc3c4c2C(=O)C(NCc2ccc(Cl)cc2)=CC4=NCC3)cc1 | rat | plasma | intravenous | 5 mg/kg | single dose | 1240 ng/mL
Cc1c(-c2ccccc2)cccc1N1C(=O)c2cc(CN[C@H](C(=O)O)C(C)O)c(OCc3cccc(C#N)c3)cc2C1=O (stereo partly shown) | Sprague-Dawley rat | plasma | oral | 50 mg/kg |  | 26 ng/mL
N#Cc1[nH]nnc1-c1csc(-c2ccc(Cl)cc2)n1 | male Sprague-Dawley rat | plasma | oral | 10 mg/kg |  | 5230 ng/mL
CCOC(=O)[C@@]12C[C@@H]1[C@@H](n1ccc3c(NC)nc(C#Cc4ccc(Cl)s4)nc31)[C@H](O)[C@@H]2O | male Sprague-Dawley rat | plasma | oral | 10 mg/kg |  | 192 ng/mL
CC(C)OC(=O)NC1CCN(Cc2cc(Cl)c3cccnc3c2O)CC1 | rat | blood | intraperitoneal | 30 mg/kg |  | 200 nM
CNC(=O)c1c(C)oc2cc(Oc3ncnc4cc(OC)c(OC)cc34)ccc12 | Sprague-Dawley rat | plasma | oral | 1 mg/kg | single dose | 712 ng/mL
COc1ccnc(CNC(=O)c2cn(Cc3ccc(Cn4ccccc4=O)cc3)nc2C(F)(F)F)c1F | male Sprague-Dawley rat | plasma | oral | 10 mg/kg |  | 2490 ng/mL
N#Cc1ccc(Nc2nc(N)cc(Oc3c(F)cc(-c4ccc(C#N)cc4)cc3F)n2)cc1 | Sprague-Dawley rat | plasma | oral | 5 mg/kg |  | 15.4 ng/mL
CNCc1cc(-c2ccccc2F)n(S(=O)(=O)c2cccnc2)c1 | male Sprague-Dawley rat | plasma | oral | 10 mg/kg |  | 140 ng/mL
COc1nc(-c2cc(C)c(N[C@@H](C)c3cc(F)cc(F)c3)nn2)ccc1-n1cnc(C)c1 | male Sprague-Dawley rat | plasma | oral | 5 mg/kg | single dose | 3240 ng/mL
CCc1cc(C(=O)NC)c2nccc(N3CCc4c(cc(Cn5ccnc5)cc4-c4cn(C)nc4C(F)(F)F)C3=O)c2c1 | male Sprague-Dawley rat | plasma | oral | 100 mg/kg | single dose | 10100 ng/mL
COCc1nn(Cc2ccc(Cn3ccccc3=O)cc2)cc1C(=O)NCc1c(F)ccc(OC)c1F | male Sprague-Dawley rat | plasma | oral | 10 mg/kg |  | 2890 ng/mL
O=C1N(Cc2ccccc2Cl)c2ccccc2C12NN=C(c1ccccc1)S2 (stereo not shown) | Sprague-Dawley rat | plasma | oral | 40 mg/kg |  | 1190 ng/mL
